Experiments:
Assay type in all cases: functional
UO-31 = experiment: Growth inhibition of human UO31 cells at 10 uM after 48 hrs by coulter counter method; conditions: UO-31, 48 h, read-out: GI
Procedure, shortened: (§1)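 NCI 60-cell-line panel, single dose. Compound dissolved first in DMSO, then diluted in phosphate-buffered saline so that every final dilution held under 1% DMSO. Duplicate wells received cells at 6 × 10⁴ cells/ml. Controls held PBS/DMSO at the same dilution. Plates were incubated 48 h at 37 °C under 5% CO₂. Cells were then diluted 10-fold in saline and counted on a Coulter counter, with counts corrected for the dilution. Results are given as percent growth inhibition.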

HCT-116 = experiment: Growth inhibition of human HCT116 cells at 10 uM after 48 hrs by coulter counter method; conditions: HCT-116, 48 h, read-out: GI; procedure, shortened: as §1
KM12 = experiment: Growth inhibition of human KM12 cells at 10 uM after 48 hrs by coulter counter method; conditions: KM12, 48 h, read-out: GI; procedure, shortened: as §1
NCI/ADR-RES = experiment: Growth inhibition of human NCI/ADR-RES cells at 10 uM after 48 hrs by coulter counter method; conditions: read-out: GI; procedure, shortened: as §1
ACHN = experiment: Growth inhibition of human ACHN cells at 10 uM after 48 hrs by coulter counter method; conditions: read-out: GI; procedure, shortened: as §1
SR = experiment: Growth inhibition of human SR cells at 10 uM after 48 hrs by coulter counter method; conditions: read-out: GI; procedure, shortened: as §1
SF-295 = experiment: Growth inhibition of human SF295 cells at 10 uM after 48 hrs by coulter counter method; conditions: SF-295, 48 h, read-out: GI; procedure, shortened: as §1
HCT-15 = experiment: Growth inhibition of human HCT15 cells at 10 uM after 48 hrs by coulter counter method; conditions: HCT-15, 48 h, read-out: GI; procedure, shortened: as §1
A498 = experiment: Growth inhibition of human A498 cells at 10 uM after 48 hrs by coulter counter method; conditions: A498, 48 h, read-out: GI; procedure, shortened: as §1
EKVX = experiment: Growth inhibition of human EKVX cells at 10 uM after 48 hrs by coulter counter method; conditions: read-out: GI; procedure, shortened: as §1
NCI-H23 = experiment: Growth inhibition of human NCI-H23 cells at 10 uM after 48 hrs by coulter counter method; conditions: NCI-H23, 48 h, read-out: GI; procedure, shortened: as §1
NCI-H322M = experiment: Growth inhibition of human NCI-H322M cells at 10 uM after 48 hrs by coulter counter method; conditions: read-out: GI; procedure, shortened: as §1
M14 = experiment: Growth inhibition of human M14 cells at 10 uM after 48 hrs by coulter counter method; conditions: M14, 48 h, read-out: GI; procedure, shortened: as §1
SNB-19 = experiment: Growth inhibition of human SNB19 cells at 10 uM after 48 hrs by coulter counter method; conditions: SNB-19, 48 h, read-out: GI; procedure, shortened: as §1
MDA-MB-468 = experiment: Growth inhibition of human MDA-MB-468 cells at 10 uM after 48 hrs by coulter counter method; conditions: MDA-MB-468, 48 h, read-out: GI; procedure, shortened: as §1
OVCAR-8 = experiment: Growth inhibition of human OVCAR8 cells at 10 uM after 48 hrs by coulter counter method; conditions: OVCAR-8, 48 h, read-out: GI; procedure, shortened: as §1
UACC-62 = experiment: Growth inhibition of human UACC62 cells at 10 uM after 48 hrs by coulter counter method; conditions: UACC-62, 48 h, read-out: GI; procedure, shortened: as §1
SK-MEL-5 = experiment: Growth inhibition of human SK-MEL-5 cells at 10 uM after 48 hrs by coulter counter method; conditions: SK-MEL-5, 48 h, read-out: GI; procedure, shortened: as §1
SK-MEL-2 = experiment: Growth inhibition of human SK-MEL-2 cells at 10 uM after 48 hrs by coulter counter method; conditions: SK-MEL-2, 48 h, read-out: GI; procedure, shortened: as §1
CAKI-1 = experiment: Growth inhibition of human Caki1 cells at 10 uM after 48 hrs by coulter counter method; conditions: CAKI-1, 48 h, read-out: GI; procedure, shortened: as §1
CCRF-CEM = experiment: Growth inhibition of human CCRF-CEM cells at 10 uM after 48 hrs by coulter counter method; conditions: read-out: GI; procedure, shortened: as §1
BT-549 = experiment: Growth inhibition of human BT549 cells at 10 uM after 48 hrs by coulter counter method; conditions: BT-549, 48 h, read-out: GI; procedure, shortened: as §1
LOX IMVI = experiment: Growth inhibition of human LOXIMVI cells at 10 uM after 48 hrs by coulter counter method; conditions: read-out: GI; procedure, shortened: as §1
PC-3 = experiment: Growth inhibition of human PC3 cells at 10 uM after 48 hrs by coulter counter method; conditions: PC-3, 48 h, read-out: GI; procedure, shortened: as §1
MOLT-4 = experiment: Growth inhibition of human MOLT4 cells at 10 uM after 48 hrs by coulter counter method; conditions: MOLT-4, 48 h, read-out: GI; procedure, shortened: as §1
SNB-75 = experiment: Growth inhibition of human SNB75 cells at 10 uM after 48 hrs by coulter counter method; conditions: SNB-75, 48 h, read-out: GI; procedure, shortened: as §1
NCI-H226 = experiment: Growth inhibition of human NCI-H226 cells at 10 uM after 48 hrs by coulter counter method; conditions: NCI-H226, 48 h, read-out: GI; procedure, shortened: as §1
K562 = experiment: Growth inhibition of human K562 cells at 10 uM after 48 hrs by coulter counter method; conditions: K562, 48 h, read-out: GI; procedure, shortened: as §1
HT-29 = experiment: Growth inhibition of human HT-29 cells at 10 uM after 48 hrs by coulter counter method; conditions: HT-29, 48 h, read-out: GI; procedure, shortened: as §1
U-251 = experiment: Growth inhibition of human U251 cells at 10 uM after 48 hrs by coulter counter method; conditions: U-251, 48 h, read-out: GI; procedure, shortened: as §1
A549 = experiment: Growth inhibition of human A549 cells at 10 uM after 48 hrs by coulter counter method; conditions: A549, 48 h, read-out: GI; procedure, shortened: as §1
SF-268 = experiment: Growth inhibition of human SF268 cells at 10 uM after 48 hrs by coulter counter method; conditions: SF-268, 48 h, read-out: GI; procedure, shortened: as §1
UACC-257 = experiment: Growth inhibition of human UACC257 cells at 10 uM after 48 hrs by coulter counter method; conditions: UACC-257, 48 h, read-out: GI; procedure, shortened: as §1
TK-10 = experiment: Growth inhibition of human TK10 cells at 10 uM after 48 hrs by coulter counter method; conditions: TK-10, 48 h, read-out: GI; procedure, shortened: as §1
Malme-3M = experiment: Growth inhibition of human MALME-3M cells at 10 uM after 48 hrs by coulter counter method; conditions: read-out: GI; procedure, shortened: as §1
RPMI-8226 = experiment: Growth inhibition of human RPMI8226 cells at 10 uM after 48 hrs by coulter counter method; conditions: RPMI-8226, 48 h, read-out: GI; procedure, shortened: as §1
MDA-MB-435 = experiment: Growth inhibition of human MDA-MB-435 cells at 10 uM after 48 hrs by coulter counter method; conditions: MDA-MB-435, 48 h, read-out: GI; procedure, shortened: as §1
MCF7 = experiment: Growth inhibition of human MCF7 cells at 10 uM after 48 hrs by coulter counter method; conditions: MCF7, 48 h, read-out: GI; procedure, shortened: as §1
NCI-H522 = experiment: Growth inhibition of human NCI-H522 cells at 10 uM after 48 hrs by coulter counter method; conditions: NCI-H522, 48 h, read-out: GI; procedure, shortened: as §1
SK-MEL-28 = experiment: Growth inhibition of human SK-MEL-28 cells at 10 uM after 48 hrs by coulter counter method; conditions: SK-MEL-28, 48 h, read-out: GI; procedure, shortened: as §1
SN12C = experiment: Growth inhibition of human SN12C cells at 10 uM after 48 hrs by coulter counter method; conditions: read-out: GI; procedure, shortened: as §1
786-0 = experiment: Growth inhibition of human 786-0 cells at 10 uM after 48 hrs by coulter counter method; conditions: 786-0, 48 h, read-out: GI; procedure, shortened: as §1
IGROV-1 = experiment: Growth inhibition of human IGROV1 cells at 10 uM after 48 hrs by coulter counter method; conditions: IGROV-1, 48 h, read-out: GI; procedure, shortened: as §1
HL-60(TB) = experiment: Growth inhibition of human HL-60(TB) cells at 10 uM after 48 hrs by coulter counter method; conditions: HL-60, 48 h, read-out: GI
Procedure, shortened: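 Single-dose screen on the NCI 60-line panel (leukemia subpanel). Compound is dissolved in DMSO and diluted in PBS, with final DMSO below 1%. Duplicate wells hold 6 × 10⁴ cells/ml at 37 °C, 5% CO₂, for 48 h. Cells are counted by Coulter counter after 10-fold saline dilution. Read-out is percent growth versus PBS/DMSO controls, expressed as % growth inhibition.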

T47D = experiment: Growth inhibition of human T47D cells at 10 uM after 48 hrs by coulter counter method; conditions: read-out: GI; procedure, shortened: as §1

SMILES: NC1=CC(N)=NC2SC(c3ccccc3)=NN12 (stereo not given)
- inhibition of growth at 10 µM (UO-31): 36.6%
- inhibition of growth at 10 µM (HCT-116): < 10%
- inhibition of growth at 10 µM (KM12): < 10%
- inhibition of growth at 10 µM (NCI/ADR-RES): < 10%
- inhibition of growth at 10 µM (ACHN): < 10%
- inhibition of growth at 10 µM (SR): < 10%
- inhibition of growth at 10 µM (SF-295): < 10%
- inhibition of growth at 10 µM (HCT-15): < 10%
- inhibition of growth at 10 µM (A498): < 10%
- inhibition of growth at 10 µM (EKVX): < 10%
- inhibition of growth at 10 µM (NCI-H23): < 10%
- inhibition of growth at 10 µM (NCI-H322M): < 10%
- inhibition of growth at 10 µM (M14): < 10%
- inhibition of growth at 10 µM (SNB-19): < 10%
- inhibition of growth at 10 µM (MDA-MB-468): < 10%
- inhibition of growth at 10 µM (OVCAR-8): < 10%
- inhibition of growth at 10 µM (UACC-62): < 10%
- inhibition of growth at 10 µM (SK-MEL-5): < 10%
- inhibition of growth at 10 µM (SK-MEL-2): < 10%
- inhibition of growth at 10 µM (CAKI-1): 10.7%
- inhibition of growth at 10 µM (CCRF-CEM): < 10%
- inhibition of growth at 10 µM (BT-549): < 10%
- inhibition of growth at 10 µM (LOX IMVI): < 10%
- inhibition of growth at 10 µM (PC-3): < 10%
- inhibition of growth at 10 µM (MOLT-4): < 10%
- inhibition of growth at 10 µM (SNB-75): 11.6%
- inhibition of growth at 10 µM (NCI-H226): < 10%
- inhibition of growth at 10 µM (K562): < 10%
- inhibition of growth at 10 µM (HT-29): < 10%
- inhibition of growth at 10 µM (U-251): < 10%
- inhibition of growth at 10 µM (A549): < 10%
- inhibition of growth at 10 µM (SF-268): < 10%
- inhibition of growth at 10 µM (UACC-257): 16.4%
- inhibition of growth at 10 µM (TK-10): < 10%
- inhibition of growth at 10 µM (Malme-3M): < 10%
- inhibition of growth at 10 µM (RPMI-8226): < 10%
- inhibition of growth at 10 µM (MDA-MB-435): < 10%
- inhibition of growth at 10 µM (MCF7): < 10%
- inhibition of growth at 10 µM (NCI-H522): < 10%
- inhibition of growth at 10 µM (SK-MEL-28): < 10%
- inhibition of growth at 10 µM (SN12C): < 10%
- inhibition of growth at 10 µM (786-0): < 10%
- inhibition of growth at 10 µM (IGROV-1): 15.8%
- inhibition of growth at 10 µM (HL-60(TB)): < 10%
- inhibition of growth at 10 µM (T47D): < 10%

Source: ChEMBL document CHEMBL1926577, “Novel 1,3,4-heterodiazole analogues: synthesis and in-vitro antitumor activity” (2012)
